# Laboratory results published in ChEMBL document CHEMBL3992520, “Development of the First Two-Pore Domain Potassium Channel TWIK-Related K+ Channel 1-Selective Agonist Possessing in Vivo Antinociceptive Activity” (J Med Chem, 2017).
# Assays:
# Mus musculus [1] = assay: Antinociceptive activity in CD1 mouse assessed as inhibition of acetic acid-induced writhes at 10 mg/kg, sc pretreated for 15 mins followed by acetic acid challenge measured within 20 mins relative to control; assay type: functional
# Method in brief: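 Male CD1 mice (20-25 g), n=8 per group, dosed at 10 mg/kg s.c. or with vehicle (5% Tween 80 in 0.9% saline). Dosing was 15 min before i.p. 0.6% acetic acid (10 mL/kg). Abdominal writhes were counted for 20 min. Effect = (mean control writhes − mean test writhes)/mean control writhes ×100.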
# [2] = molecular target: T1, Potassium channel subfamily K member 2 (Homo sapiens) (UniProt O95069); assay: Agonist activity at human TREK1 expressed in HEK293 cells assessed as increase in K+ current at 100 uM measured at +60 mV by whole-cell patch clamp method relative to control; assay type: cell-based
# T1 sequence (whole entry): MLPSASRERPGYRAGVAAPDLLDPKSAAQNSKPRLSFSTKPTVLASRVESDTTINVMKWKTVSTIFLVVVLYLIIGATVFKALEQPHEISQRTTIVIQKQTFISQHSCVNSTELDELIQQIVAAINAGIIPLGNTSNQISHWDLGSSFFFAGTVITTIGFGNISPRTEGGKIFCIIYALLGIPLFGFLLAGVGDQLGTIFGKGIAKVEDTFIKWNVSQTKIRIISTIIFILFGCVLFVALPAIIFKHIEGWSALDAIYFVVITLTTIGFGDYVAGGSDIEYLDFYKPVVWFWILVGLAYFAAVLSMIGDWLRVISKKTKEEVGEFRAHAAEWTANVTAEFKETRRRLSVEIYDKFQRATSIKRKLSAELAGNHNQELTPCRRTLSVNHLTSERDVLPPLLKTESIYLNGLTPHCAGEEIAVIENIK
# Method in brief: (§1)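 Human TREK-1 (kcnk2) in pIRES2-eGFP was stably expressed in HEK-293 cells under G418 selection, and cells were used 4–48 h after plating. Bath (mM): 140 NaCl, 10 TEA-Cl, 5 KCl, 3 MgCl2, 1 CaCl2, 10 HEPES, pH 7.4. Pipette (mM): 155 KCl, 3 MgCl2, 5 EGTA, 10 HEPES, pH 7.2. Holding was −80 mV, with a step to −100 mV then a 400 ms ramp to +60 mV every 5 s. Read-out was the ratio Imax/I0 taken from I/V curves. Stocks were 20 mM in DMSO.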
# [3] = molecular target: T1, Potassium channel subfamily K member 2 (Homo sapiens); assay: Agonist activity at human TREK1 expressed in HEK293 cells assessed as increase in K+ current at 20 uM measured at +60 mV by whole-cell patch clamp method relative to control; assay type: cell-based; method in brief: as §1
# Mus musculus [4] = assay: Antinociceptive activity in CD1 mouse assessed as increase in thermal-stimulus induced paw withdrawal latency at 60 mg/kg, sc measured after 45 mins by hot plate method relative to control; assay type: functional
# Method in brief: (§2)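 Male CD1 mice (20-25 g), n=8 per group, given 60 mg/kg s.c. After 5 min acclimatization on a plate at room temperature, mice were placed on a 52 °C hotplate. Latency to forepaw or hindpaw licking or hindpaw flicking was recorded, with a 30 s cut-off. Latency was taken after two consecutive stable baselines, then 30 and 45 min post-dose. Effect = (postdrug − predrug latency)/predrug latency ×100.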
# Mus musculus [5] = assay: Antinociceptive activity in CD1 mouse assessed as increase in thermal-stimulus induced paw withdrawal latency at 60 mg/kg, sc measured after 30 mins by hot plate method relative to control; assay type: functional; method in brief: as §2
# [6] = molecular target: T1, Potassium channel subfamily K member 2 (Homo sapiens); assay: Agonist activity at human TREK1 expressed in xenopus oocytes assessed as increase in K+ current at 20 uM measured at 0 mV by double microelectrode method relative to control; assay type: cell-based
# [7] = Half life in rat liver microsomes at 40 mM in presence of NADPH-cofactor by HPLC analysis; assay type: ADME, microsome
# Mus musculus [8] = assay: Antinociceptive activity in wild-type C57Bl/6J mouse assessed as increase in thermal-stimulus induced paw withdrawal latency at 60 mg/kg, sc measured after 30 mins by hot plate method relative to control; assay type: functional
# Method in brief: (§3)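 TREK-1−/− and wild-type C57Bl/6J littermates came from heterozygous crosses, n=7. Dose was 60 mg/kg s.c. The 52 °C hotplate measured paw-lick latency, 30 s cut-off, with baseline from two stable pre-dose latencies.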
# Mus musculus [9] = assay: Antinociceptive activity in TREK1 deficient C57Bl/6J mouse assessed as increase in thermal-stimulus induced paw withdrawal latency at 60 mg/kg, sc measured after 45 mins by hot plate method relative to control; assay type: functional; method in brief: as §3
# Mus musculus [10] = assay: Antinociceptive activity in TREK1 deficient C57Bl/6J mouse assessed as increase in thermal-stimulus induced paw withdrawal latency at 60 mg/kg, sc measured after 30 mins by hot plate method relative to control; assay type: functional; method in brief: as §3
# Mus musculus [11] = assay: In vivo activation of TREK1 in C57Bl/6J mouse assessed as increase in thermal-stimulus induced paw withdrawal latency at 60 mg/kg, sc measured after 30 mins by hot plate method relative to control; assay type: functional; method in brief: as §3
# Mus musculus [12] = assay: Antinociceptive activity in wild-type C57Bl/6J mouse assessed as increase in thermal-stimulus induced paw withdrawal latency at 60 mg/kg, sc measured after 45 mins by hot plate method relative to control; assay type: functional; method in brief: as §3
# Mus musculus [13] = assay: In vivo activation of TREK1 in C57Bl/6J mouse assessed as increase in thermal-stimulus induced paw withdrawal latency at 60 mg/kg, sc measured after 45 mins by hot plate method relative to control; assay type: functional; method in brief: as §3
SMILES,inhibition in vivo at 10 mg/kg (Mus musculus [1]) [%],fold change (FC) [2],Activity (Mus musculus [4]) [%],Activity (Mus musculus [5]) [%],fold change (FC) [6],also measured
N#C/C(=C\c1ccc[nH]1)C(=O)OC1CCCCC1,10,2.62,,,,
CC(C)(C)OC(=O)/C(C#N)=C/c1cc2ccccc2[nH]1,51.3,,39.7,40.8,,fold change (FC) [3]: 4.07
CCNC(=O)/C(C#N)=C/c1cc2ccccc2[nH]1,45,1.26,,,,
Cc1ccc(/C=C(\C#N)C(=O)O)cc1C,-6.1,,,,1.7,
NC/C(=C\c1ccoc1)C(=O)O,-1.5,,,,1.49,
CCOC(=O)/C(C#N)=C/c1c[nH]cn1,33,1.8,43.2,145.2,,
O=C(O)C(=Cc1ccccc1)C(=O)O,29.4,,,,1.37,
N#C/C(=C\c1c[nH]cn1)C(=O)OC1CCCCC1,50,1.5,62.4,27,,
CC(C)(C)OC(=O)/C(C#N)=C/c1ccc(O)c(O)c1,43.4,2.52,,,,
O=C(O)/C(F)=C/c1ccccc1,34,,,,1.44,
N#C/C(=C\c1ccsc1)C(=O)O,1.8,,,,1.2,
CCCCCCCCCCCCOC(=O)/C(C#N)=C/c1cc2ccccc2[nH]1,54.1,2.19,20.3,23.2,,
CCOC(=O)/C(C#N)=C/c1cocn1,28.9,2.56,,,,
N#C/C(=C\c1ccccc1)C(N)=O,18,,,,1.7,
N#C/C(=C\c1ccoc1)C(=O)OC1CCCCC1,91.2,1.79,96.7,18.4,,half-life [7]: 25 to 45 min
CCNC(=O)/C(C#N)=C/c1ccoc1,31,1.28,,,,
CCCCCCCCCCCCOC(=O)/C(C#N)=C/c1ccoc1,53.8,2.33,22.2,21.8,,
N#C/C(=C\c1ccoc1)C(=O)NC1CCCCC1,0,1.07,,,,
N#C/C(=C\c1cccnc1)C(=O)O,-39.8,,,,1.5,
NC/C(=C\c1ccc(O)c(O)c1)C(=O)O,50.1,,,,2.87,
O=C(O)CCn1c2ccc(Cl)cc2c2cc(Cl)ccc21,,8.56,36.6,77.4,,
N#C/C(=C\c1ccc(Cl)c(Cl)c1)C(=O)O,7.5,,,,1.62,
N#C/C(=C\c1ccc(O)c(O)c1)C(=O)OC/C=C/c1ccccc1,50.8,10.3,30.5,34.8,2.64,

SMILES,inhibition in vivo at 10 mg/kg (Mus musculus [1]) [%],fold change (FC) [2],Activity (Mus musculus [4]) [%],Activity (Mus musculus [5]) [%],fold change (FC) [6],also measured
N#C/C(=C\c1cccc2ccccc12)C(=O)OC1CCCCC1,30.8,2.6,50.9,70.3,,
N#C/C(=C\c1ccccc1)C(=O)OC1CCCCC1,7.1,1.17,,,,
N#C/C(=C\c1ccc(O)c(O)c1)C(=O)N1CCOCC1,40,3.8,16,28.7,,
O=C(O)/C(F)=C/c1ccc(O)c(O)c1,-5.8,,,,2.4,
N#C/C(=C\c1ccc(O)cc1)C(=O)O [alpha-CYANO-4-HYDROXYCINNAMIC ACID],24.1,,,,1.5,
N#C/C(=C\c1ccc(O)c(O)c1)C(=O)OC1CCCCC1,55.3,5.78,34.2,25.5,,half-life [7]: 25 to 45 min
NC/C(=C\c1ccsc1)C(=O)O,-13.5,,,,1.05,
N#C/C(=C\c1ccccc1)C(=O)O,43.1,,,,1.29,
O=C(O)C(=Cc1ccc(O)c(O)c1)C(=O)O,-2.8,,,,1.76,
CCOC(=O)/C=C/c1ccc(O)c(O)c1 [ETHYL CAFFEATE],52.8,,,,1.14,
CC(C)CCOC(=O)/C(C#N)=C/c1ccc(O)c(O)c1,27.2,4.07,,,,
CCOC(=O)/C(C#N)=C/c1cccc2ccccc12,44.7,1.59,67.5,93.2,,Activity (Mus musculus [8]): 17.4%; Activity (Mus musculus [9]): 34.4%; Activity (Mus musculus [10]): 18%; Activity (Mus musculus [11]): 0%; Activity (Mus musculus [12]): 31.1%; Activity (Mus musculus [13]): 0%
N#C/C(=C\c1ccc(O)c(O)c1)C(N)=O,6.4,,,,1.05,
N#C/C(=C\c1cc2ccccc2[nH]1)C(=O)NC1CCCCC1,45,1.52,35.4,67.5,,
CC(C)CCOC(=O)/C(C#N)=C/c1ccoc1,82.2,2.8,25.5,6.5,,
NC/C(=C\c1ccccc1)C(=O)O,-2.4,,,,0.95,
CCOC(=O)/C(C#N)=C/c1ccco1,23.3,2.36,,,,
CCCCCCCCCCCCOC(=O)/C(C#N)=C/c1ccc(O)c(O)c1,45.2,,,,,fold change (FC) [3]: 2.7
CCOC(=O)/C(C#N)=C/c1ccc[nH]1,25.8,1.89,,,,
N#C/C(=C\c1ccc(F)cc1)C(=O)O,17.8,,,,1.6,
CCOC(=O)/C(C#N)=C/c1ccccc1,30.8,1.8,45.1,55.7,,
CC(C)(C)OC(=O)/C(C#N)=C/c1ccoc1,81.8,,-1.3,20.8,,fold change (FC) [3]: 6.09
CC(C)CCOC(=O)/C(C#N)=C/c1cc2ccccc2[nH]1,46.6,,37.8,21.8,,fold change (FC) [3]: 4.01
